KCNK9 block: KCNK9 potassium channel inhibitors, primary screen, HEK293 cells, thallium flux. Potassium channel subfamily K member 9 (Homo sapiens), Q9NPC2. FluxOR thallium flux fluorescence; stronger effect = lower value. B-score at 10 µM. hit rate 1.2% among 310,000. AID 488922, 2010;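 active means ratio B-score over 3 SD below the library mean, with starting fluorescence within 5 SD of its mean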;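 further: negative B-score means less thallium flux so channel inhibition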
Cl transport mod: KCC2 cotransporter modulators, thallium flux, primary screen, cell-based, HEK293 KCC2, FluoZin-2 fluorescence, MLSMR | Solute carrier family 12 member 5 (Homo sapiens), Q9H2X9 | hit rate 2.2% among 190,000 | B-score of Tl+ flux slope (higher = more flux/activation; lower = inhibition) at 10 µM | KCC2 cells, thallium flux FluoZin-2 fluorescence | AID 1456, 2008;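 active means thallium flux slope and its plate-corrected score both differing from the plate sample mean at a set confidence after two filtering rounds, in either direction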;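 further: slope of fluorescence scaled to starting intensity during 10 to 20 s after thallium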
KCNQ1 block: inhibitors of human KCNQ1 channel, primary screen, cell-based, thallium flux, high-throughput. Potassium voltage-gated channel subfamily KQT member 1 (Homo sapiens), P51787. CHO-K1 KCNQ1, FluxOR thallium flux fluorescence; stronger effect = higher value. B-score at 10 µM. hit rate 1.3% among 310,000. AID 2642, 2010;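 active means compounds whose thallium flux B-score, printed positive for inhibition, exceeds three library SD while starting fluorescence stays within three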;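 further: channel opened by potassium depolarization with thallium stimulus after 20 min compound exposure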
Target sequence (P51787 whole entry, looked up): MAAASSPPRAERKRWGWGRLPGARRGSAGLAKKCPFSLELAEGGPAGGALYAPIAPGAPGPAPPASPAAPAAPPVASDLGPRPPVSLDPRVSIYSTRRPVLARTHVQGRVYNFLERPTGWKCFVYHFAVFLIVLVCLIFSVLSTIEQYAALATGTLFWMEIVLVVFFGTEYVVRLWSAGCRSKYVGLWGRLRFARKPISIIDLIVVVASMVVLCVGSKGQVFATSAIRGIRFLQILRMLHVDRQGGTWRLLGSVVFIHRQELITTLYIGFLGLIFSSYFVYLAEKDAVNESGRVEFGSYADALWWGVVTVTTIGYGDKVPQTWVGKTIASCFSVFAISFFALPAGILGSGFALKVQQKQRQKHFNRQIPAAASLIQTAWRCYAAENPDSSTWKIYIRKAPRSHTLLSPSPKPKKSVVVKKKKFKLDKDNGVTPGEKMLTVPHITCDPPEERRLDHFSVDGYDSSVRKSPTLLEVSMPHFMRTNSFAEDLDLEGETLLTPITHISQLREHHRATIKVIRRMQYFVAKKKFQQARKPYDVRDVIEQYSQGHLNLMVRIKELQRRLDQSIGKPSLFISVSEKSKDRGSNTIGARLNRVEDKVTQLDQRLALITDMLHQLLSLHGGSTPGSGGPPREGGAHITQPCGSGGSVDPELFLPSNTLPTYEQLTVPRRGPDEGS
hERG rescue: hERG rescue from dofetilide block, primary screen, cell-based, CHO-hERG, FluxOR thallium flux, dofetilide IC70 | AID 1511, 2009 | activation (rescue from dofetilide block), less the hit threshold, % at 10 µM | dofetilide IC70 present | hit rate 0.51% among 310,000;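 active means activation above the mean of controls blocked by dofetilide plus 5 SD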;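 further: thallium influx through hERG after potassium depolarization seen as dye fluorescence rise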
KCNQ1 pot: potentiators or activators of KCNQ1 channel, primary screen, cell-based, thallium flux, high-throughput | Potassium voltage-gated channel subfamily KQT member 1 (Homo sapiens), P51787 | CHO-K1 KCNQ1, thallium flux FluxOR fluorescence; stronger effect = higher value | B-score at 10 µM | hit rate 0.35% among 310,000 | AID 2648, 2010;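 active means fluorescence ratio B-score, a plate-corrected score, at least three library SD, with initial intensity B-score within 5 SD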
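Medium – assay buffer, equal DMSO in all wells · Material – CHO-K1 cell line with stable KCNQ1 potassium channel expression · Signal – kinetic FluxOR thallium fluorescence, 10-s 1-Hz baseline, 110-s post-stimulus read · Compound – single concentration per compound, DMSO matched to controls · Schedule – 37 °C overnight plating, 90-min dark dye load, 20-min compound pretreatment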
KCNK3 block: human KCNK3 channel inhibitors, primary screen, CHO cells, FluxOR thallium flux, B-score; Potassium channel subfamily K member 3 (Homo sapiens), O14649; FluxOR fluorescence; stronger effect = lower value; B-score at 10 µM; hit rate 0.84% among 340,000; AID 602410, 2012;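 active means B-score under library mean minus 4 SD, starting fluorescence ratio at most library mean plus 5 SD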;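 further: more negative B-score means stronger inhibition of thallium flux through KCNK3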
KCNK3 inh conf: retest of human KCNK3 channel inhibitors, confirmation, CHO cells, FluxOR thallium flux, triplicate. shares compounds with KCNK3 block. FluxOR fluorescence; 0% buffer, 100% carvedilol maximal block. ratio percent of control, % at 10 µM. hit rate 99% among 2,400. AID 651638, 2012;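 active means ratio percent of control, averaged over triplicates, above buffer control mean plus 5 SD, cut at about 64% in these data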;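 further: ratio is the fluorescence rise from min to max over baseline after thallium stimulus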
KCNK3 uninduced: thallium flux inhibition in non-induced cells, primary screen, counter-screen for KCNK3 inhibitor project, cell-based, non-induced KCNK3 line, FluxOR thallium, triplicate | AID 651747, 2012 | thallium flux ratio (lower = more inhibition) at 10 µM | hit rate 40% among 2,400 | non-induced KCNK3 parental cells; stronger effect = lower value | shares compounds with KCNK3 block;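 active means thallium flux ratio, averaged over three wells, more than 5 SD below the buffer control mean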;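 further: host cells are CHO cells without KCNK3 induction; ratio is peak minus trough fluorescence over baseline then normalized to buffer controls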
* hit, by the source's call; i = inactive; · = no result shown. In the library only some 4.1% were active in any assay of this set; here they are far more common.

SMILES | KCNK9 block | Cl transport mod | KCNQ1 block | hERG rescue | KCNQ1 pot | KCNK3 block | KCNK3 inh conf | KCNK3 uninduced
CCCn1c(N)c(N(CCOC)C(=O)CSc2cc(C)c3cccc(C)c3n2)c(=O)[nH]c1=O | · | · | · | · | · | i | · | ·
CCOC(=O)c1ccc(NC(=O)CSc2nnc(CCc3ccc(C)o3)n2-c2ccccc2)cc1 | i | -1.2 | i | -10 | i | -17* | 90* | i
O=C(O)COc1ccc(Cl)cc1C1CCCCC1 | · | · | · | · | · | i | · | ·
Cc1[nH]c(C)c(S(=O)(=O)N2c3ccccc3CC2C)c1C(=O)N1CCCCC1 (centres undefined) | i | · | i | -7 | i | i | · | ·
O=C(N/N=C/C1C(c2ccccc2)C1(Cl)Cl)c1cccc(Br)c1 (centres undefined) | -7.4* | -0.15 | 10* | -11 | i | -13* | 115* | i
CC(C)(C)c1ccc(C(=O)/C(C#N)=C/c2cccs2)cc1 | i | -1.7 | 6* | -5 | i | -12* | 111* | i
COc1ccc(N2CCOCC2)c(NC(=O)c2cccc3ccccc23)c1 | i | · | i | -7 | i | -9.5* | 108* | i
N#Cc1c(N)nc(SCC(=O)OCc2ccccc2)c(C#N)c1-c1ccco1 | i | 0.43 | i | -8 | i | -11* | 87* | i
Cc1cc(C)cc(NC(=O)c2cc(C)n(Cc3cccs3)c2C)c1 | i | 1.3 | i | -12 | i | i | · | ·
O=C(Cc1ccccc1)Nc1cccc(-c2nc3ncccc3o2)c1 | i | · | i | -2 | i | -10* | 64* | i
CCCCC(=O)Oc1c(S(=O)(=O)c2ccc(C)cc2)c(C)nn1C(C)(C)C | i | · | i | -1 | i | -9.9* | 95* | i
COCCn1c(SCc2ccc(C(=O)OC)o2)nc2cc(Cl)ccc2c1=O | -7.4* | -0.078 | i | -1 | i | -9.8* | 126* | i
CCCCCn1c(N)c(-c2nc3ccccc3s2)c2c([N+](=O)[O-])nn(C)c(=O)c21 | i | 0.0096 | 11* | -43 | i | -11* | 102* | 0.15*
CC1(C)N=C(N)N=C(N)N1c1ccc(Oc2ccc(Cl)cc2)c(Cl)c1 | i | · | i | -12 | i | i | · | ·
N#CCC(=O)N/N=C/c1c2ccccc2cc2ccccc12 | i | · | i | -10 | i | i | · | ·
C=C(C)COc1ccc(-c2[nH]ncc2-c2ccccc2OC)c(O)c1 | i | · | i | -9 | i | -9* | 96* | i
COc1ccc(Cl)cc1NC(=O)CN(C)C(=O)c1cc(-c2ccncc2)nc2ccccc12 | i | · | i | -20 | i | -9.2* | 120* | 0.14*
COC(=O)c1ccc2c(c1)C(C)(C)C(/C=C/c1ccc(OC)c(OC)c1OC)=[N+]2C | i | -1.3 | 7* | -28 | i | -12* | 117* | 0.09*
Cc1ccc2c(Cl)cc(Cl)c(OCC(=O)OCC(=O)Nc3ccc(C#N)cc3)c2n1 | i | 1.4 | i | 1 | i | i | · | ·
Cc1c(N2C(=O)/C(=C/C3CC=CCC3)SC2=S)c(=O)n(-c2ccccc2)n1C (centres undefined) | i | 0.021 | i | -1 | i | i | · | ·
